H9c2 protect = myocardial damage modulation in H9c2 cells | actives 0.63% (n = 360,000) | protection from H2O2 cell death, % at 20 µM | H9c2 cardiomyocytes, H2O2 injury protection, ATPLite, 2 h;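 active means compounds giving at least 50% protection of heart cells from peroxide-induced death in the single-dose screen, raw or plate-pattern-corrected value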;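 further: 0% = DMSO wells with peroxide and 100% = DMSO wells without peroxide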
SENP1 inh = SENP1 (human) catalytic domain inhibition; recombinant SENP1 catalytic domain, CyPet-SUMO1-YPet FRET cleavage; inhibition, % at 10 µM; actives 0.21% (n = 360,000);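 active means inhibition at least 30% at 10 µM, raw YFP signal under a set limit, fluorescence ratio 0.5 to 1.5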;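 further: 0% = enzyme with DMSO and 100% = no enzyme wells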
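Test system: recombinant human SENP1 catalytic domain, His6-tagged / Medium: pH 8 Tris buffer with EDTA, NaCl, BME, BSA, NP40, catalase / Also added: SUMO1 FRET substrate flanked by Cypet and Ypet, 25 nM / Times: 50 min reaction at room temperature / Signal: FRET, CFP and YFP emission / Control set: no-enzyme low control and enzyme-plus-DMSO high control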
HNF4A DNA FP = change in binding of human HNF4 alpha to DNA | P41235 | HNF4a-FITC DNA binding, fluorescence polarization, 1 h | activity change, % at 10 µM | actives 0.3% (n = 360,000) | AID 1224865; in the data active means activity change above about 30%, passing the limit was not always enough
Myeloid diff MLP = promotes myeloid progenitor differentiation | ER-HoxA9 myeloid progenitors, lysozyme-GFP differentiation, flow cytometry | actives 1% (n = 360,000) | calls only at 10 µM;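 active means normalized GFP-positive differentiation at or above the plate's own cutoff, the solvent-only control mean plus 3 SD; inconclusive means no clear call, values can overlap the other calls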;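 further: cells exposed to compound for four days before flow analysis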
Exocytosis inh = blocks lytic granule exocytosis. TALL-104 LAMP-1 surface exposure, flow cytometry; cells stimulated with thapsigargin and PMA. inhibition, % at 10 µM. actives 0.66% (n = 360,000);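 active means inhibition above about 55%, limit read from the data; inconclusive means no clear call, values can overlap the other calls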
Pemphigus Ab inh = human desmoglein-3 autoantibody binding inhibition. DSG3-coupled beads, scFv-anti-DSG3-GFP binding, flow cytometry; stronger effect = lower value. binding (percent of control), % at 10 µM. actives 0.48% (n = 310,000);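 active means binding more than 3 SD below its plate's average and above zero; inconclusive means below that plate limit but binding exactly zero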;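 further: hits lower antibody fragment binding to DSG3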
Target sequence (P32926 whole entry, looked up, the tested form may be a part): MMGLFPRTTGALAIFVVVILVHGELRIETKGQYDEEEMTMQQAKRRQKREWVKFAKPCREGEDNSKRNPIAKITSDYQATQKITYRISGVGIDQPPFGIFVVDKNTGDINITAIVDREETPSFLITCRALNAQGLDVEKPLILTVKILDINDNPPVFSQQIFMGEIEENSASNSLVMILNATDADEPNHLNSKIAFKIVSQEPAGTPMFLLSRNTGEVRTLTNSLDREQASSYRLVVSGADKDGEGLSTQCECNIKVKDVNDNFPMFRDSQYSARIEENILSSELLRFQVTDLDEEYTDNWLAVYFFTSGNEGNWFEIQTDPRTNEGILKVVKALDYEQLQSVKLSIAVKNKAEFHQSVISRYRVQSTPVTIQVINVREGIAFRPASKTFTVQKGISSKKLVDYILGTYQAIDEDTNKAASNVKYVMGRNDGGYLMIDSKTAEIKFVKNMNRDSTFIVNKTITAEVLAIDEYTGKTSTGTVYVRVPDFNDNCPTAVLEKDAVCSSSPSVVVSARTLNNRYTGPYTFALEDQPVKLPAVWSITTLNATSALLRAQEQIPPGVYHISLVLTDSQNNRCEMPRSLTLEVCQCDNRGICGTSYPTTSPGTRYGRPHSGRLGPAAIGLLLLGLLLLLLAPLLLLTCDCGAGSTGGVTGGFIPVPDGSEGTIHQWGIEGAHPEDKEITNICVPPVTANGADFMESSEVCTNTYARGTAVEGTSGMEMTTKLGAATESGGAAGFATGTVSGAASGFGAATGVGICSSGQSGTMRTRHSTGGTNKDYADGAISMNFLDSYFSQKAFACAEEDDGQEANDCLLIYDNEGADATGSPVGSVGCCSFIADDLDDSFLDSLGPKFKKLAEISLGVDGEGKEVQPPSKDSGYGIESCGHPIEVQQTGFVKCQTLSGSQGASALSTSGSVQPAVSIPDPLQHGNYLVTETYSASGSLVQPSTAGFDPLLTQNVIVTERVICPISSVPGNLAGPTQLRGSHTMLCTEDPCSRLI
Myeloid diff CP1 = promotes myeloid progenitor differentiation. shares compounds with Myeloid diff MLP. ER-HoxA9 myeloid progenitors, GFP/Mac1 double-positive flow. calls only. actives 2% (n = 2,300);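 active means share of green or green-and-red cells above 9 and 9% in run 1 or 4 and 3% in run 2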
GFP autofluor = counter-screen for myeloid differentiation promoters: compound fluorescence | shares compounds with Myeloid diff MLP | ER-HoxA9 myeloid progenitors, no estrogen, GFP autofluorescence flow cytometry; vehicle wells 0%, positive control 100% | fluorescence response, % (test concentration not listed) | actives 7.4% (n = 2,300);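 active means over 5% cells positive for green fluorescent reporter, or over 2% positive for both it and APC stain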;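 further: range taken on the double positive population between DMSO and positive control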
Exocytosis CP01 = blocks lytic granule exocytosis. AID 651954. inhibition, % at 10 µM. actives 11% (n = 1,500). TALL-104 cells, LAMP-1 externalization, flow cytometry; stimulated with PMA plus thapsigargin. shares compounds with Exocytosis inh; in the data active means inhibition above about 60%;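 further: 0% = stimulated vehicle wells and 100% = unstimulated wells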
HNF4A confirm = change in binding of human HNF4 alpha to DNA, retest | actives 99% (n = 210) | activity change, % at 12.5 µM | shares compounds with HNF4A DNA FP | HNF4A-FITC DNA binding, fluorescence polarization, 1 h; call rule not given here
* = called active by the depositor; i = inactive; ? = inconclusive; / = not tested or not shown; + = active, no number. Rows were chosen to be rich in hits. Some 3% of all compounds tested hit in one or more screens of this group.

SMILES | H9c2 protect | SENP1 inh | HNF4A DNA FP | Myeloid diff MLP | Exocytosis inh | Pemphigus Ab inh | Exocytosis CP01 | others
O=C1NC(=O)N(Cc2ccccc2Cl)C(=O)/C1=C/N1CCOCC1 | 1.1 | -26.0 | 37.4* | i | 2.8 | 104.9 | / | Myeloid diff CP1=i;GFP autofluor=0.8;HNF4A confirm=53.9*
COC(=O)C1=C(c2ccc(OC)c(OC)c2)C[C@@H]2CC[C@H]1N2C(=O)NCCNC(C)=O | 7.0 | 2.2 | -0.5 | i | -6.0 | 100.5 | /
CCOC(=O)[C@]12Cc3cc(OC)ccc3[C@H]1N(C1CCCCC1)C(=O)c1ccccc12 | / | 1.1 | -0.2 | ? | 66.9* | / | -9.9
CCCCCN1C(=O)c2cc(OC)ccc2[C@@]2(C(=O)OCC)Cc3cc(Cl)ccc3[C@@H]12 | / | -0.5 | 1.6 | ? | 62.8* | / | -0.4
C#CCOc1ccc2c(c1)c(C(C)=O)c(C)n2Cc1ccccc1 | -1.5 | -1.9 | -2.9 | i | 59.7* | 110.5 | -3.8
CN1C(=O)C(=Cc2ccc(N3CCOCC3)o2)C(=O)N(C)C1=O | 1.6 | 15.4 | 153.5 | i | -0.9 | 124.9 | /
CN1CCCN(C(=O)COc2cccc(C(F)(F)F)c2)CC1 | -2.8 | 0.5 | 7.3 | i | -1.6 | 114.4 | /
CCCN(CC#CCOc1ccc(OC)cc1)CCC | -3.2 | 1.0 | -1.3 | i | 0.8 | 98.1 | /
CCOC(=O)C1SC2(C(F)(F)F)CC1(O)c1c(C)cc(C)nc1O2 (stereo not given) | 5.6 | -0.7 | 0.7 | + | -0.6 | 99.5 | / | Myeloid diff CP1=i;GFP autofluor=0.3
Cc1ccccc1CC(=O)N(CCN(C)C)CC1CCCN(Cc2ccccc2F)C1 (stereo not given) | 13.3 | 1.1 | 3.5 | i | 61.5* | 112.5 | -4.7
Cn1cc(C=O)c2nccnc21 | 0.3 | 1.0 | -0.4 | i | 2.9 | 103.9 | /
CCN(CC)P(=S)(c1c(C)nc2ccccn12)c1c(C)nc2ccccn12 | 3.0 | -0.1 | -1.6 | i | -0.8 | 97.5 | /
CCN(CC)C(=O)c1ccc(NC(=O)c2cc(S(=O)(=O)N3CCCCCC3)ccc2OC)cc1 | -3.9 | -0.3 | -2.7 | i | 11.4 | 99.6 | /
CC(Cc1ccc(O)cc1)NCC(O)c1ccc(O)c(O)c1 (stereo not given) | 1.6 | -58.1 | -24.8 | i | 65.7* | 98.2 | -2.1
N#CC1c2ccccc2-n2nncc2CN1S(=O)(=O)c1ccc(Cl)cc1 (stereo not given) | 4.6 | 0.3 | 2.8 | i | -1.2 | 107.5 | /
CCOC(=O)[C@]12Cc3cc(Cl)ccc3[C@H]1N(C1CCCCC1)C(=O)c1ccccc12 | / | -2.4 | -4.3 | ? | 82.8* | / | 8.2
C=C(C)[C@@]12OC3(c4ccccc4)O[C@@H]1C1[C@@H]4O[C@]4(CO)[C@@H](O)[C@]4(O)C(=O)C(C)=C[C@H]4[C@@]1(O3)[C@H](C)[C@H]2OC(=O)/C=C/C=C/c1ccccc1 (stereo not given in full) | -13.5 | 1.3 | 0.2 | ? | -2.4 | 96.3 | /
FC(F)(F)Oc1ccc(C2NCc3ccccc3-n3cccc32)cc1 (stereo not given) | -4.7 | -0.7 | 2.2 | i | 59.2* | 106.8 | -15.3
CC(C)Nc1ccc(Nc2ccccc2)cc1 | -5.5 | 2.6 | 3.9 | / | 100.4* | 87.8 | 51.6
COC(=O)C1=C(C(=O)OC)C2OC1c1cc3ccccc3cc12 | -20.0 | 0.5 | -1.2 | ? | 4.9 | 90.9 | /
CC12CN3CN(C1)CC(C)(C3)C2=NO | 4.3 | 1.4 | -1.5 | i | 0.2 | 95.0 | /
COC(=O)C1=C(c2ccc(Cl)c(C(F)(F)F)c2)C[C@@H]2CC[C@H]1N2C(=O)N1CCCC1 | -1.3 | -1.6 | 2.0 | i | -3.7 | 104.5 | / | Myeloid diff CP1=i;GFP autofluor=0.0
COc1ccc(C2=NCC(=O)N(CC(=O)NCc3ccco3)c3sc4c(c32)CCCC4)cc1 | -2.3 | -0.5 | -1.9 | i | 5.1 | 76.1* | / | Myeloid diff CP1=i;GFP autofluor=1.0
CCOC(=O)c1c(C)n(Cc2ccccc2)c2ccc(OCC(O)CN3C(=O)CNC3=O)cc12 (stereo not given) | 10.3 | 1.2 | 3.5 | i | 1.4 | 98.7 | /
COP(=S)(OC)c1c(C)nn(CCC#N)c1NC(=O)c1ccc(Cl)cc1 | 5.3 | 3.2 | 2.4 | i | -4.9 | 93.2 | /
SMILES | H9c2 protect | SENP1 inh | HNF4A DNA FP | Myeloid diff MLP | Exocytosis inh | Pemphigus Ab inh | Exocytosis CP01 | others
O=c1[nH]c(=S)n(C2CC2)c(O)c1/C=N/Nc1ccccc1 | 1.2 | 2.5 | 0.9 | i | 6.9 | 101.9 | /
C/C(=N\N1CCN(C)CC1)c1c(O)n(Cc2ccccc2)c(=O)[nH]c1=O | 5.5 | 2.0 | -1.7 | i | -0.9 | 98.9 | /
O=c1[nH]c(=O)n(-c2ccc(F)cc2)c(O)c1/C=C1\C=Nc2ccccc21 | 0.5 | 1.0 | 0.5 | i | 55.7* | 123.1 | -2.9
CCN(CC)C(=O)c1ccc(NC(=O)c2cccc(S(=O)(=O)N3CCN(Cc4ccccc4)CC3)c2)cc1 | -15.5 | 1.9 | -0.9 | i | 3.7 | 97.8 | / | Myeloid diff CP1=i;GFP autofluor=1.3
COc1ccc(-c2ccc3c(c2)CN(c2cccc(Cl)c2)Cc2cnnn2-3)cc1 | -1.9 | 1.5 | 1.4 | i | 88.0* | / | -11.9
COc1ccc(C2C(C(=O)N3CCC4(CC3)OCCO4)c3cc(OC)c(OC)cc3C(=O)N2C)cc1 (stereo not given) | -0.2 | 0.3 | 3.0 | i | 4.6 | / | / | Myeloid diff CP1=i;GFP autofluor=0.0
O=C1NC(=O)N(c2ccc3c(c2)OCO3)C(=O)/C1=C\c1ccc(N2CCCCC2)o1 | 2.2 | 24.0 | 169.3 | i | 1.2 | 180.4 | /
Clc1cccc(N2Cc3cc(-c4ccccc4)ccc3-n3nncc3C2)c1 | -5.9 | 3.8 | -3.6 | i | 98.9* | / | -12.7
COC(=O)C1=C(c2ccc(S(C)(=O)=O)cc2)C[C@@H]2CC[C@H]1N2C(=O)N1CCC(C)CC1 | 1.1 | -0.3 | 7.1 | i | -3.7 | 98.4 | /
CC(C)CC1(CCc2ccccc2)C(=O)NC(=O)NC1=O | 2.6 | 0.2 | 1.3 | i | 6.0 | 93.6 | /
Cc1cccc(CNCCc2c[nH]c3ccccc23)c1 | 15.7 | 0.4 | -2.1 | i | 80.0* | 93.8 | -11.0
CCCCC(=O)N/N=C/c1c(O)n(C2CC2)c(=S)[nH]c1=O | 1.6 | -0.6 | -3.1 | i | -0.5 | 95.1 | /
Ic1ccccc1CN[C@@H]1C2CCN(CC2)[C@@H]1C(c1ccccc1)c1ccccc1 | -7.8 | 4.9 | 1.3 | ? | 28.5 | 124.0 | /
O=c1[nH]c(=S)n(C2CC2)c(O)c1/C=N/Nc1cccc2ccccc12 | 9.8 | -36.5 | 2.0 | i | 2.9 | 111.5 | / | Myeloid diff CP1=i;GFP autofluor=2.1

Bioassay records deposited in PubChem by several laboratories.
